Test results taken from ChEMBL document CHEMBL2016568, “Bromophenols as inhibitors of protein tyrosine phosphatase 1B with antidiabetic properties” (Bioorg Med Chem Lett, 2012).
Blank lines part the entries; values can stand above or below the compound they belong to.

Columns and labels:
[1] = molecular target: T1, Tyrosine-protein phosphatase non-receptor type 1 (Homo sapiens, UniProt P18031); assay: Inhibition of GST-tagged human recombinant PTB1B using pNPP as substrate after 3 mins
T1 sequence (P18031 whole entry): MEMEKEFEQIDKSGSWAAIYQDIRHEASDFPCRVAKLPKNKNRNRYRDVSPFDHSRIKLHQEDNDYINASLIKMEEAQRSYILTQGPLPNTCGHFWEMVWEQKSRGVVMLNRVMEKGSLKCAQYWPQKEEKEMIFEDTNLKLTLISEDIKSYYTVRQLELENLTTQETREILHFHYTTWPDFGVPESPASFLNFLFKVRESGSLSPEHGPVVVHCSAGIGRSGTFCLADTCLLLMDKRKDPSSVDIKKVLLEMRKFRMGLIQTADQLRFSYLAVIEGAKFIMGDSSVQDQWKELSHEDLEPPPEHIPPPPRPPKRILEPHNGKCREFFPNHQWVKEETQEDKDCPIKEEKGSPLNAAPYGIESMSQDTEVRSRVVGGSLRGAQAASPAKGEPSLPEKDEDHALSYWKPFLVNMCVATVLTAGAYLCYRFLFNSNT

[2] = molecular target: T2, Tyrosine-protein phosphatase non-receptor type 1 (Homo sapiens) (UniProt P18031); assay: Inhibition of GST-tagged human recombinant PTB1B using pNPP as substrate at 20 ug/ml after 3 mins
T2 sequence (whole entry): T1 sequence (P18031 whole entry)

[3] = molecular target: T2, Tyrosine-protein phosphatase non-receptor type 1 (Homo sapiens); assay: Inhibition of GST-tagged human recombinant PTB1B using pNPP as substrate at 5 ug/ml after 3 mins
Homo sapiens [4] = species: Homo sapiens; assay: Selectivity ratio of IC50 for TCPTP to IC50 for GST-tagged human recombinant PTB1B
[5] = molecular target: T3, Tyrosine-protein phosphatase non-receptor type 11 (Homo sapiens, UniProt Q06124); assay: Inhibition of SHP2 using OMFP as substrate after 3 mins
T3 sequence (Q06124 whole entry): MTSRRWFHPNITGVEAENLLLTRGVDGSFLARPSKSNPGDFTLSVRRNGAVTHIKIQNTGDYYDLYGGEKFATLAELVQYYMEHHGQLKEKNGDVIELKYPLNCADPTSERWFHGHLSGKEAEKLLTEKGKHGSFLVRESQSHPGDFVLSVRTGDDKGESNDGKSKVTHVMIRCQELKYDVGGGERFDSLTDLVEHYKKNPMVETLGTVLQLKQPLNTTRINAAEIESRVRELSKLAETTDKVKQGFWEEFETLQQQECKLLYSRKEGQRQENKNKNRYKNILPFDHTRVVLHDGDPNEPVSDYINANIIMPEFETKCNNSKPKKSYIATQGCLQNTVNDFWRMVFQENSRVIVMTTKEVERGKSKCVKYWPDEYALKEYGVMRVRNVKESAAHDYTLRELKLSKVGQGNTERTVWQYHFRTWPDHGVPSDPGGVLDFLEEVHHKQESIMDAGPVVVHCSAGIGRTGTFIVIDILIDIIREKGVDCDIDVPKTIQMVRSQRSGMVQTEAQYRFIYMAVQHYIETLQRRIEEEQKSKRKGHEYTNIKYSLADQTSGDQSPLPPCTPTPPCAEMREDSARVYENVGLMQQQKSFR
Procedure, shortened: (§1)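 Selectivity assays run in the same system as PTP1B. Enzyme and inhibitor preincubated 3 min at 4 °C, then the reaction started by adding substrate. OMFP used as substrate for SHP1, SHP2 and LAR. IC50 derived by Hill-equation fit of percent inhibition against inhibitor concentration.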

Mus musculus [6] = assay: Toxicity in C57BL/Ks db/db mouse at 25 to 50 mg/kg, po after 2 to 6 weeks; format: organism-based; parameters: route oral; details: in vivo
[7] = molecular target: Tyrosine-protein phosphatase non-receptor type 6 (Homo sapiens, UniProt P29350); assay: Inhibition of SHP1 using OMFP as substrate after 3 mins; procedure, shortened: as §1
Tyrosine-protein phosphatase non-receptor type 6, sequence (P29350 whole entry): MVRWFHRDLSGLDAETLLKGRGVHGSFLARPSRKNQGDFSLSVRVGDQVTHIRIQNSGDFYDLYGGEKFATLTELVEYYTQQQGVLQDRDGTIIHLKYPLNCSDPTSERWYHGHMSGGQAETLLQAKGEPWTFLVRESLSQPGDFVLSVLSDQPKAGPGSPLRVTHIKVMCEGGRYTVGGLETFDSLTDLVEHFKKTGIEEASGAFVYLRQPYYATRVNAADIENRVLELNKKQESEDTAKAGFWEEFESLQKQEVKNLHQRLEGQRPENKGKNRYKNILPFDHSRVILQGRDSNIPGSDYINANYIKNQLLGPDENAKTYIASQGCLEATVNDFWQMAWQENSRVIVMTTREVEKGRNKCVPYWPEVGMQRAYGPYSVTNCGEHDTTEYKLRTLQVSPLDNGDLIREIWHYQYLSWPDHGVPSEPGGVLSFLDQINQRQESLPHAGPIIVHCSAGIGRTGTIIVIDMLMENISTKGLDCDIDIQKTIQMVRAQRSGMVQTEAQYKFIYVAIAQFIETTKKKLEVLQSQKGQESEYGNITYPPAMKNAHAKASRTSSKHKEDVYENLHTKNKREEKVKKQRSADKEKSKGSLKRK

Homo sapiens [8] = species: Homo sapiens; assay: Selectivity ratio of IC50 for LAR to IC50 for GST-tagged human recombinant PTB1B
Mus musculus [9] = assay: Antidyslipidemic activity in C57BL/Ks db/db mouse assessed as reduction of triacylglycerol level at 25 mg/kg, po after 2 weeks (reference value: 1.24 +/- 0.12 mmol/L); format: functional
Mus musculus [10] = assay: Antidyslipidemic activity in C57BL/Ks db/db mouse assessed as reduction of triacylglycerol level at 50 mg/kg, po after 6 weeks (reference value: 1.56 +/- 0.17 mmol/L); format: functional
Homo sapiens [11] = species: Homo sapiens; assay: Selectivity ratio of IC50 for SHP2 to IC50 for GST-tagged human recombinant PTB1B
Mus musculus [12] = assay: Antidyslipidemic activity in C57BL/Ks db/db mouse assessed as reduction of triacylglycerol level at 50 mg/kg, po after 2 weeks (reference value: 1.24 +/- 0.12 mmol/L); format: functional
Homo sapiens [13] = species: Homo sapiens; assay: Selectivity ratio of IC50 for SHP1 to IC50 for GST-tagged human recombinant PTB1B
Mus musculus [14] = assay: Antidyslipidemic activity in C57BL/Ks db/db mouse assessed as reduction of total cholesterol level at 50 mg/kg, po after 2 weeks (reference value: 9.8 +/- 0.7 mmol/L); format: functional
Mus musculus [15] = assay: Antihyperglycemic activity in C57BL/Ks db/db mouse assessed as reduction of glycosylated hemoglobin level using HbA1c reagent at 25 mg/kg, po after 2 to 6 weeks relative to control; format: functional; parameters: scale not given: the % may be the effect or the level left
Procedure, shortened: (§2)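 HbA1c measured in C57BL/Ks db/db mice (n = 8 per group, 10 weeks old at start). Mice received oral doses suspended in 0.5% sodium carboxymethyl cellulose for six weeks, alongside a vehicle-treated model group. Results given as mean ± SD, compared against the model group.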

Mus musculus [16] = assay: Antihyperglycemic activity in C57BL/Ks db/db mouse assessed as reduction of plasma glucose level at 25 mg/kg, po after 2 to 6 weeks by glucometer relative to control; format: functional; parameters: scale not given: the % may be the effect or the level left
Procedure, shortened: (§3)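 db/db mice (C57BL/Ks, 10 weeks old, n = 8 per group) given compound orally in 0.5% sodium carboxymethyl cellulose for six weeks, with a vehicle model group. Postprandial blood glucose read weekly by glucometer. Baseline, 2-week and 6-week values given as mean ± SD. Percent decrease reported at 6 weeks, with statistics against the model group.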

Mus musculus [17] = assay: Antidyslipidemic activity in C57BL/Ks db/db mouse assessed as reduction of total cholesterol level at 25 mg/kg, po after 6 weeks (reference value: 9.2 +/- 1.2 mmol/L); format: functional
Mus musculus [18] = assay: Antidyslipidemic activity in C57BL/Ks db/db mouse assessed as reduction of total cholesterol level at 25 mg/kg, po after 2 weeks (reference value: 9.8 +/- 0.7 mmol/L); format: functional
[19] = molecular target: Receptor-type tyrosine-protein phosphatase F (Homo sapiens, UniProt P10586); assay: Inhibition of LAR using OMFP as substrate after 3 mins; procedure, shortened: as §1
Receptor-type tyrosine-protein phosphatase F, sequence (P10586 whole entry): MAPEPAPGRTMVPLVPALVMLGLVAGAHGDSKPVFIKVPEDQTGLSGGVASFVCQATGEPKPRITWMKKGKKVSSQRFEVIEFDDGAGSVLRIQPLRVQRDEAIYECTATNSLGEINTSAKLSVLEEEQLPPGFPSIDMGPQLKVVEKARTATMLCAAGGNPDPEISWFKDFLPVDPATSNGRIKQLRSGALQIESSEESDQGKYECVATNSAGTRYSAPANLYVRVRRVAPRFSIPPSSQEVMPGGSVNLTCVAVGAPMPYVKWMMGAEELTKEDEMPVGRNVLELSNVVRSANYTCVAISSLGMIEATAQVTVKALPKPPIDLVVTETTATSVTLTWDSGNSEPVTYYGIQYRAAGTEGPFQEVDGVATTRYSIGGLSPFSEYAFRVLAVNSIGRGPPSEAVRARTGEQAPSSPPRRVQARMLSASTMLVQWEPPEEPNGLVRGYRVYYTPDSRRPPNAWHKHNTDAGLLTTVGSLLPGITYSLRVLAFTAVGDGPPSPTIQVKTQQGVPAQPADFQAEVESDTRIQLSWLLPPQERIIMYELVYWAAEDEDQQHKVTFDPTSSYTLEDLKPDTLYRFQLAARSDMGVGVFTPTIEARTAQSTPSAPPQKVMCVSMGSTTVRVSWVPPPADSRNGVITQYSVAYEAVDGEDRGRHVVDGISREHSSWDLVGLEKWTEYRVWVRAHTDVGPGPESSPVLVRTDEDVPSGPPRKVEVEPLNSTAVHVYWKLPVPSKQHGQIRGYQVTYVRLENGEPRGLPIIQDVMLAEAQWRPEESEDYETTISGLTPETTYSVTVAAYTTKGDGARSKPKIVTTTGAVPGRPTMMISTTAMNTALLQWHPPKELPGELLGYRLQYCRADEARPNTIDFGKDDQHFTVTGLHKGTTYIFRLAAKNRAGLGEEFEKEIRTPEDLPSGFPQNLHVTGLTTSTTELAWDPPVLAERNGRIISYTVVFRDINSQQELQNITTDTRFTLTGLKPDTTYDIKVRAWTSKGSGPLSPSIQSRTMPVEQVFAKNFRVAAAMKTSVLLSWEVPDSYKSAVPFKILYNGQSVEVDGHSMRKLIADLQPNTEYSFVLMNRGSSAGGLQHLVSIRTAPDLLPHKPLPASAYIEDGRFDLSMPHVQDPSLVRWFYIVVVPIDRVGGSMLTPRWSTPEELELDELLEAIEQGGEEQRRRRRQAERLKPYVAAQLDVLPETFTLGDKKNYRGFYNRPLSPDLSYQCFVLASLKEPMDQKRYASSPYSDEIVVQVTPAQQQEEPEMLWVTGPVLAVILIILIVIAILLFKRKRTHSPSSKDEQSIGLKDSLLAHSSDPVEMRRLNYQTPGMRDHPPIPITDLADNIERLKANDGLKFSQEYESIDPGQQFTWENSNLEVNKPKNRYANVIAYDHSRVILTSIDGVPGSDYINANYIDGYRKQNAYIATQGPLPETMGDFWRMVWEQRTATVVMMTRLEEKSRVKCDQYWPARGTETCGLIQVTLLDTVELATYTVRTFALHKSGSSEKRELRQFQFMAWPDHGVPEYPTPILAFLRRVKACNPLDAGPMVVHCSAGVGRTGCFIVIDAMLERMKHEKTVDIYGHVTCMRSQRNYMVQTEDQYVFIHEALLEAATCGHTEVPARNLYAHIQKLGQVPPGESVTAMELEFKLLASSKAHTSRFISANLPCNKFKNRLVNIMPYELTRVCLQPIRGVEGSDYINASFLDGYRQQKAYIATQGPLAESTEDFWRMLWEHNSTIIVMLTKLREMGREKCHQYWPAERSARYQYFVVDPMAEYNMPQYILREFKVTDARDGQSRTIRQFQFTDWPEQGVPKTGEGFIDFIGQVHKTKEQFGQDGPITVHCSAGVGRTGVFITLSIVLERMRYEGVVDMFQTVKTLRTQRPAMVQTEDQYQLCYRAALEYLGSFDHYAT

Mus musculus [20] = assay: Antidyslipidemic activity in C57BL/Ks db/db mouse assessed as reduction of triacylglycerol level at 25 mg/kg, po after 6 weeks (reference value: 1.56 +/- 0.17 mmol/L); format: functional
Mus musculus [21] = assay: Antihyperglycemic activity in C57BL/Ks db/db mouse assessed as reduction of plasma glucose level at 50 mg/kg, po after 2 to 6 weeks by glucometer relative to control; format: functional; parameters: scale not given: the % may be the effect or the level left; procedure, shortened: as §3
[22] = molecular target: T4, Tyrosine-protein phosphatase non-receptor type 2 (Homo sapiens, UniProt P17706); assay: Inhibition of TCPTP after 3 mins; procedure, shortened: as §1
T4 sequence (P17706 whole entry): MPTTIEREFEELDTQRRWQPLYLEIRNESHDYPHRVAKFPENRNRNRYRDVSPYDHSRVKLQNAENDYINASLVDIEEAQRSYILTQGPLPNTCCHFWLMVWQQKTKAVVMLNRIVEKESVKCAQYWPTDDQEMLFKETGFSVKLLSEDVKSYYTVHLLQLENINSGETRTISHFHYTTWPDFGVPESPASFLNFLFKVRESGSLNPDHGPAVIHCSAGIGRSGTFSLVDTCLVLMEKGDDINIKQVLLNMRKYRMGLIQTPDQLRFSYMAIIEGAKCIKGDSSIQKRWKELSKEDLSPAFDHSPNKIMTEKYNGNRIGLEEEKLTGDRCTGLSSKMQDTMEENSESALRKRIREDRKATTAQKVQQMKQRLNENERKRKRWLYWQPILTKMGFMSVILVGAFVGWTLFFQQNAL

Mus musculus [23] = assay: Antihyperglycemic activity in C57BL/Ks db/db mouse assessed as reduction of glycosylated hemoglobin level using HbA1c reagent at 50 mg/kg, po after 2 to 6 weeks relative to control; format: functional; parameters: scale not given: the % may be the effect or the level left; procedure, shortened: as §2
Mus musculus [24] = assay: Antidyslipidemic activity in C57BL/Ks db/db mouse assessed as reduction of total cholesterol level at 50 mg/kg, po after 6 weeks (reference value: 9.2 +/- 1.2 mmol/L); format: functional

IC50 [1]: 2.45 µM
inhibition [2]: 95.1%
inhibition [3]: 72.1%
SMILES: O=C(c1cc(O)c(O)c(Br)c1Br)c1c(Br)c(O)c(O)c(Br)c1Br

Ratio IC50 (Homo sapiens [4]): > 70
IC50 [5]: > 50 µM
IC50 [7]: > 50 µM
Ratio IC50 (Homo sapiens [8]): > 70
Ratio IC50 (Homo sapiens [11]): > 70
Ratio IC50 (Homo sapiens [13]): > 70
IC50 [1]: 0.68 µM
IC50 [19]: > 50 µM
inhibition [2]: 101%
IC50 [22]: > 50 µM
inhibition [3]: 86.7%
SMILES: Oc1c(O)c(Br)c(Cc2c(Br)c(O)c(O)c(Br)c2Br)c(Br)c1Br
Activity (Mus musculus [6]): Non-toxic
Activity (Mus musculus [9]): 1.2 mmol/L
Activity (Mus musculus [10]): 1.51 mmol/L
Activity (Mus musculus [12]): 1.28 mmol/L
Activity (Mus musculus [14]): 7.1 mmol/L
Activity (Mus musculus [15]): 3.05%
Activity (Mus musculus [16]): 33.5%
Activity (Mus musculus [17]): 9.1 mmol/L
Activity (Mus musculus [18]): 8.3 mmol/L
Activity (Mus musculus [20]): 1.45 mmol/L
Activity (Mus musculus [21]): 40.4%
Activity (Mus musculus [23]): 3.05%
Activity (Mus musculus [24]): 8.4 mmol/L

inhibition [2]: 21.4%
SMILES: COc1cc(C(=O)c2cc(OC)c(OC)c(Br)c2Br)c(Br)c(Br)c1OC

inhibition [2]: 9.27%
SMILES: Oc1ccc(Cc2ccc(O)c(O)c2)cc1O

inhibition [2]: 20.3%
SMILES: O=C(c1cc(O)c(O)c(Br)c1Br)c1cc(O)c(O)c(Br)c1Br

inhibition [2]: 38.4%
SMILES: COc1ccc(Cc2ccc(OC)c(OC)c2)cc1OC

inhibition [2]: 11.2%
SMILES: O=C(c1ccc(O)c(O)c1)c1cc(O)c(O)cc1Br

inhibition [2]: 2.72%
SMILES: COc1ccc(C(=O)c2ccc(OC)c(OC)c2)cc1OC

inhibition [2]: 33.6%
SMILES: COc1cc(Br)c(C(=O)c2cc(OC)c(OC)cc2Br)cc1OC

inhibition [2]: 14.4%
SMILES: COc1ccc(Cc2cc(OC)c(OC)cc2Br)cc1OC

inhibition [2]: 12.2%
SMILES: Oc1ccc(Cc2cc(O)c(O)cc2Br)cc1O

inhibition [2]: 78.6%
inhibition [3]: 29.2%
SMILES: O=C(c1c(Br)c(O)c(O)c(Br)c1Br)c1c(Br)c(O)c(O)c(Br)c1Br

inhibition [2]: 52.5%
inhibition [3]: 40.2%
SMILES: COc1cc(Br)c(Cc2cc(OC)c(OC)c(Br)c2Br)cc1OC

inhibition [2]: 42.7%
SMILES: O=C(c1cc(O)c(O)cc1Br)c1cc(O)c(O)c(Br)c1Br

inhibition [2]: 13%
SMILES: COc1ccc(C(=O)c2cc(OC)c(OC)cc2Br)cc1OC

inhibition [2]: 92.3%
inhibition [3]: 45.3%
SMILES: Oc1cc(Cc2c(Br)c(O)c(O)c(Br)c2Br)c(Br)c(Br)c1O

IC50 [1]: 3.26 µM
inhibition [2]: 69.8%
inhibition [3]: 50.6%
SMILES: COc1cc(C(=O)c2c(Br)c(Br)c(OC)c(OC)c2Br)c(Br)c(Br)c1OC

inhibition [2]: 37.5%
SMILES: COc1cc(Br)c(C(=O)c2cc(OC)c(OC)c(Br)c2Br)cc1OC

inhibition [2]: 96.9%
inhibition [3]: 37.9%
SMILES: COc1c(Br)c(Br)c(Cc2c(Br)c(Br)c(OC)c(OC)c2Br)c(Br)c1OC

inhibition [2]: 8.74%
SMILES: O=C(c1cc(O)c(O)cc1Br)c1cc(O)c(O)cc1Br

inhibition [2]: 20.9%
SMILES: Oc1cc(Br)c(Cc2cc(O)c(O)cc2Br)cc1O

inhibition [2]: 13.5%
SMILES: O=C(c1ccc(O)c(O)c1)c1ccc(O)c(O)c1

inhibition [2]: 33.6%
SMILES: COc1cc(Br)c(Cc2cc(OC)c(OC)cc2Br)cc1OC

inhibition [2]: 40.5%
SMILES: Oc1cc(Br)c(Cc2cc(O)c(O)c(Br)c2Br)cc1O

IC50 [1]: 2.42 µM
inhibition [2]: 91.3%
inhibition [3]: 38.9%
SMILES: Oc1cc(Cc2cc(O)c(O)c(Br)c2Br)c(Br)c(Br)c1O

inhibition [2]: 60.4%
inhibition [3]: 28.9%
SMILES: COc1cc(Cc2cc(OC)c(OC)c(Br)c2Br)c(Br)c(Br)c1OC

SMILES: CN(CCOc1ccc(CC2SC(=O)NC2=O)cc1)c1ccccn1 (stereo unspecified) [ROSIGLITAZONE]
Activity (Mus musculus [10]): 1.29 mmol/L
Activity (Mus musculus [12]): 1.06 mmol/L
Activity (Mus musculus [14]): 6.5 mmol/L
Activity (Mus musculus [21]): 48.4%
Activity (Mus musculus [23]): 2.56%
Activity (Mus musculus [24]): 7.7 mmol/L

IC50 [1]: 2.02 µM
inhibition [2]: 105%
inhibition [3]: 47.8%
SMILES: COc1c(Br)c(Br)c(C(=O)c2c(Br)c(Br)c(OC)c(OC)c2Br)c(Br)c1OC

inhibition [2]: 98.7%
inhibition [3]: 49.3%
SMILES: COc1cc(Cc2c(Br)c(Br)c(OC)c(OC)c2Br)c(Br)c(Br)c1OC
